pIC50, pKi: −log10 of the molar value. Converted amounts (≈) assume the structure as drawn. Peptide text beside a SMILES is read from it.
Key:
[1] = Solubility was evaluated; assay type: physicochemical
Substance-K receptor [2] = molecular target: T1, Substance-K receptor (Homo sapiens, UniProt P21452); assay: Tested for binding affinity against human NK-2 receptor transfected on CHO cells using [125I]-His] NKA as radioligand; assay type: cell-based
T1 sequence (P21452 whole entry): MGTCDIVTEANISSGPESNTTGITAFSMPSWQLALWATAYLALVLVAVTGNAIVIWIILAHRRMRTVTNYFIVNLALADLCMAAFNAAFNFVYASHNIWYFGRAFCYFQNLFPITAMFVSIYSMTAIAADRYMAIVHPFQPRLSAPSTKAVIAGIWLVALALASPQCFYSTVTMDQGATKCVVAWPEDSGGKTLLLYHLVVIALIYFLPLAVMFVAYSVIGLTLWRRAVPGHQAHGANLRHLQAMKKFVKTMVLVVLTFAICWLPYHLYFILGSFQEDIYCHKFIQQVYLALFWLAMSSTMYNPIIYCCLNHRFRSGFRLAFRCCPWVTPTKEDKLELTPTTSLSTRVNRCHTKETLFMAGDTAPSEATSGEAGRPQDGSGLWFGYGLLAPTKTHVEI

Substance-K receptor [3] = molecular target: T2, Substance-K receptor (Oryctolagus cuniculus, UniProt P79218); assay: Tested for antagonist activity against NK-2 receptor in rabbit pulmonary artery by using Neurokinin A as agonist; assay type: functional; details: read-out: pA2 (converted)
T2 sequence (P79218 whole entry): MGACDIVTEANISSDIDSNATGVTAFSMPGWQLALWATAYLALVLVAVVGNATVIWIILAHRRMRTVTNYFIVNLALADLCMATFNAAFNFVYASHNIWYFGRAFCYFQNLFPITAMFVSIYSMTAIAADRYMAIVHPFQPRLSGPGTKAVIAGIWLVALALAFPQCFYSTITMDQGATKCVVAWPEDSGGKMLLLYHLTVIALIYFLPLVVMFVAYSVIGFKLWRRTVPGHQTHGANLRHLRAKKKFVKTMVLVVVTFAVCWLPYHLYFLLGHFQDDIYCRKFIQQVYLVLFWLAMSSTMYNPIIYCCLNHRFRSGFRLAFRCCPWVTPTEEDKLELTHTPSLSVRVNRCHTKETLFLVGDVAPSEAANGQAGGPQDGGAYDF
In short: (§1)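 Isolated-organ contractile bioassays: SP on rabbit vena cava (NK-1), neurokinin A on rabbit pulmonary artery (NK-2), neurokinin B on rat portal vein (NK-3); antagonist apparent affinity expressed as pA2 by Schild plot.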

Substance-K receptor [4] = molecular target: T3, Substance-K receptor (Rattus norvegicus, UniProt P16610); assay: Tested for binding affinity against rat NK-2 receptor transfected on CHO cells using [125I]-His] NKA as radioligand; assay type: cell-based
T3 sequence (P16610 whole entry): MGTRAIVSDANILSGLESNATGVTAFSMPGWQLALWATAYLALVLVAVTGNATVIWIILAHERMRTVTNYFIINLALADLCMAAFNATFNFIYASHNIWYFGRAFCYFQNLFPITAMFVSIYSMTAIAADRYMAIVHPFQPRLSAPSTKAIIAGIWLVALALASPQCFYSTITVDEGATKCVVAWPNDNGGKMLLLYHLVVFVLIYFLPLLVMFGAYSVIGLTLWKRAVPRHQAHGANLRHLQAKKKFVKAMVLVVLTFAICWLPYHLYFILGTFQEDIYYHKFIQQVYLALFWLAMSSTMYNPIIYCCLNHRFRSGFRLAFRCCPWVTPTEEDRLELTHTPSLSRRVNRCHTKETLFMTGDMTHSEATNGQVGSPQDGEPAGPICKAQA

Neuromedin-K receptor = molecular target: T4, Neuromedin-K receptor (Rattus norvegicus, UniProt P16177); assay: Tested for antagonist activity against NK-3 receptor in rat portal vein by using Neurokinin B as agonist; assay type: functional; details: read-out: pA2 (converted); in short: as §1
T4 sequence (P16177 whole entry): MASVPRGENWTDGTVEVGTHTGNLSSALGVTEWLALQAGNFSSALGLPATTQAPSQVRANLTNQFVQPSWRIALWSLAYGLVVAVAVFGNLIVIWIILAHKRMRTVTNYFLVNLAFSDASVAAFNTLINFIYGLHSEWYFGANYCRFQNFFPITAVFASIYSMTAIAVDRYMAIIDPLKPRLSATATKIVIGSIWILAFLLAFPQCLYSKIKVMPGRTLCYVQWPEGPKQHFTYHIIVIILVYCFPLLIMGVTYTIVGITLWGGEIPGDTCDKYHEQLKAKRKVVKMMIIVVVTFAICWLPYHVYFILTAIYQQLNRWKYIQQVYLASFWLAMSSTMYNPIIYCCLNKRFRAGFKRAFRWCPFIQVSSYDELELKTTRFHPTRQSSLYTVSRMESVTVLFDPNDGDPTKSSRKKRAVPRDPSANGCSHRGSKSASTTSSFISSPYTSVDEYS

Mus musculus [5] = assay: Tested for antinociceptive activity against mouse hotplate test for 10 min after intravenous injection at 0.5 […] (P*<0.05); assay type: functional
Mus musculus [6] = assay: Tested for antinociceptive activity against mouse hotplate test for 60 min after oral administration of 40 mg/kg (P*<0.05); assay type: functional
In short: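 Male CD1 mice (25-30 g) on a 55 ± 0.2 °C plate; forepaw-licking latency measured 60 min after oral 40 mg/kg given in water (soluble) or 0.2% hydroxypropylcellulose (insoluble); % increase of reaction time versus vehicle controls; groups of 12 animals; Dunnett t-test.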

Rattus norvegicus [7] = species: Rattus norvegicus; assay: Tested for its ability to promote degranulation of rat peritoneal mast cells at 0.1 mM or lower; No degranulation; assay type: functional, cell-based
In short: (§2)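 Peritoneal mast cells lavaged from male Sprague-Dawley rats (350-400 g), buffer pH 6.8, 2 × 10^4 cells/mL, preincubated 10 min at 37 °C, then exposed to compound (10^-7 to 10^-4 M, in water or DMSO) 10 min at 37 °C; iced, centrifuged; histamine in supernatant and pellet measured fluorimetrically with o-phthalaldehyde, as % of total.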

Mus musculus [8] = assay: Tested for antinociceptive activity against mouse hotplate test for 10 min after intravenous injection at 0.5 […] (P*<0.01); assay type: functional
[9] = molecular target: Substance-P receptor (Oryctolagus cuniculus); assay: Tested for antagonist activity against NK1 receptor in rabbit vena cava by using substance P (SP) as agonist; details: read-out: pA2 (converted)
Substance-K receptor [10] = molecular target: T1, Substance-K receptor; assay: Tested for binding affinity against human NK-2 receptor
Substance-K receptor [11] = molecular target: T3, Substance-K receptor; assay: Tested for binding affinity against rat NK-2 receptor
Substance-P receptor [12] = molecular target: Substance-P receptor (Homo sapiens, UniProt P25103); assay: Tested for binding affinity against human NK-1 receptor
Chain of Substance-P receptor (Homo sapiens, UniProt P25103) (P25103 whole entry): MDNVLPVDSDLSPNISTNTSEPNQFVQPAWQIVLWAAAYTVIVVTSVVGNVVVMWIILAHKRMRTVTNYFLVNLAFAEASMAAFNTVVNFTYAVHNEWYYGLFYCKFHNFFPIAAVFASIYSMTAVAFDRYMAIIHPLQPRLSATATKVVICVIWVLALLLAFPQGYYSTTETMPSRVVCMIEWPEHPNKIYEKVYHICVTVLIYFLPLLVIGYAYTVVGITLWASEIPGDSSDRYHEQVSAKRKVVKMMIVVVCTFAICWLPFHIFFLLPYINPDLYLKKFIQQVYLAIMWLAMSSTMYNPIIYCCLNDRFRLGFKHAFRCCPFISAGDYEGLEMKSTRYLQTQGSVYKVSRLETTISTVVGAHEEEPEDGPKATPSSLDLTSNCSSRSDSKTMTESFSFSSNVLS

Substance-P receptor [13] = molecular target: Substance-P receptor (Rattus norvegicus, UniProt P14600); assay: Tested for binding affinity against rat NK-1 receptor
Chain of Substance-P receptor (Rattus norvegicus, UniProt P14600) (P14600 whole entry): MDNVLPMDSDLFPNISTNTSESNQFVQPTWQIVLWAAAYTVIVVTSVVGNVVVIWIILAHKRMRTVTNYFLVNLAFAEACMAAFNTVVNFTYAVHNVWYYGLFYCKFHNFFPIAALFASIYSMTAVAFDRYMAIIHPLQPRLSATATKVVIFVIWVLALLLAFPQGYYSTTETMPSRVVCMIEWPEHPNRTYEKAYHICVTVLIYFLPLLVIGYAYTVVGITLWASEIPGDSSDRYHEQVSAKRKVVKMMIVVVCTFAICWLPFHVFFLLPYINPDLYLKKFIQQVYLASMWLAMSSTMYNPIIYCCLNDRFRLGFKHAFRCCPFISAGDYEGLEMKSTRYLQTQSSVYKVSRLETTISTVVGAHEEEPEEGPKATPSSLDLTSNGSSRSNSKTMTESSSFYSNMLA

Rattus norvegicus [14] = species: Rattus norvegicus; assay: Tested for its ability to promote degranulation of rat peritoneal mast cells; assay type: functional, cell-based; in short: as §2
[15] = (§3) Binding affinity by displacement of tritiated substance P from its binding sites on membrane preparations from mouse brain; assay type: tissue-based
[16] = (§4) Binding affinity by displacement of tritiated substance P from its binding sites on membrane preparations from rat brain; assay type: tissue-based
Rattus norvegicus [17] = species: Rattus norvegicus; assay: as §4
Mus musculus [18] = species: Mus musculus; assay: as §3

| solubility [1] | Kb (Substance-K receptor [3]) | Kb (Neuromedin-K receptor) | Kb [9] | Structure (SMILES) | Increase (Mus musculus [5]) | Increase (Mus musculus [6]) | other results |
| --- | --- | --- | --- | --- | --- | --- | --- |
| < 0.01 mg/mL | 12600 nM | 12600 nM |  | CN(Cc1ccccc1)C(=O)[C@H](Cc1ccccc1)NC(=O)[C@@H](Cc1cn(C=O)c2ccccc12)NC(=O)C[C@@H]1NC(=O)[C@@H]2C3CCC(CC3)N2C1=O | 51% | 33% | pIC50 (Substance-K receptor [2]): 7.77; pIC50 (Substance-K receptor [4]): 6.85; IC50 (Rattus norvegicus [7]): Not Active |
| < 0.01 mg/mL | 15800 nM | 12600 nM | 12600 nM | CCCCCCCC(=O)n1cc(C[C@@H](NC(=O)C[C@@H]2NC(=O)[C@@H]3C4CCC(CC4)N3C2=O)C(=O)N[C@@H](Cc2ccccc2)C(=O)N(C)Cc2ccccc2)c2ccccc21 |  |  |  |
| 40 mg/mL (≈ 48.1 mM) | 10000 nM | 10000 nM | 39.8 nM | CN(Cc1ccccc1)C(=O)[C@H](Cc1ccccc1)NC(=O)[C@@H](Cc1cn(C(=O)OCCCCCCN)c2ccccc12)NC(=O)C[C@@H]1NC(=O)[C@@H]2C3CCC(CC3)N2C1=O | 40% | 62% | pIC50 (Substance-K receptor [10]): 7.34; pIC50 (Substance-K receptor [11]): 6.61; pIC50 (Substance-P receptor [12]): 7.47; pIC50 (Substance-P receptor [13]): 5.50; pIC50 (Rattus norvegicus [14]): 4.89 |
|  |  |  |  | CSCC[C@@H](NC(=O)[C@H](CC(C)C)NC(=O)CNC(=O)[C@H](Cc1ccccc1)NC(=O)[C@H](Cc1ccccc1)NC(=O)[C@H](CCC(N)=O)NC(=O)[C@H](CCC(N)=O)NC(=O)[C@@H]1CCCN1)C(N)=O |  |  | pKi [15]: 6.12; pKi [16]: 6.12 |
|  |  | 631 nM |  | CC(C)C[C@H](NC(=O)[C@H](CC(C)C)NC(=O)[C@@H](Cc1c[nH]c2ccccc12)NC(=O)[C@H](Cc1ccccc1)NC(=O)[C@@H](Cc1c[nH]c2ccccc12)NC(=O)[C@H](CCC(N)=O)NC(=O)[C@H](CCC(N)=O)NC(=O)[C@@H]1CCCN1C(=O)[C@H](CCCCN)NC(=O)[C@@H]1CCCN1C(=O)[C@H](N)CCCN=C(N)N)C(N)=O (HELM PEPTIDE1{[dR].P.K.P.Q.Q.[dW].F.[dW].L.L.[am]}$$$$V2.0) |  |  | pKi (Rattus norvegicus [17]): 5.59; pKi (Mus musculus [18]): 5.59 |
| 45 mg/mL (≈ 57 mM) | 15800 nM | 12600 nM | 126 nM | CN(Cc1ccccc1)C(=O)[C@H](Cc1ccccc1)NC(=O)[C@@H](Cc1cn(C(=O)CCC(=O)O)c2ccccc12)NC(=O)C[C@@H]1NC(=O)[C@@H]2C3CCC(CC3)N2C1=O | 42% | 53% | pIC50 (Substance-K receptor [10]): 6.89; pIC50 (Substance-K receptor [11]): 6.41; pIC50 (Substance-P receptor [12]): 7.07; pIC50 (Substance-P receptor [13]): 4.84 |

| Structure (SMILES) | solubility [1] | Kb (Substance-K receptor [3]) | Kb (Neuromedin-K receptor) | Kb [9] | Increase (Mus musculus [5]) | Increase (Mus musculus [6]) | other results |
| --- | --- | --- | --- | --- | --- | --- | --- |
| CN(Cc1ccccc1)C(=O)[C@H](Cc1ccccc1)NC(=O)[C@@H](Cc1c[nH]c2ccccc12)NC(=O)C[C@@H]1NC(=O)[C@@H]2C3CCC(CC3)N2C1=O | < 0.01 mg/mL | 2000 nM | 1580 nM |  |  | 74% | pIC50 (Substance-K receptor [2]): 7.19; pIC50 (Substance-K receptor [4]): 7.19; Increase (Mus musculus [8]): 66%; IC50 (Rattus norvegicus [7]): Not Active |

— ChEMBL document CHEMBL1126707, “Tetrapeptide tachykinin antagonists: synthesis and modulation of the physicochemical and pharmacological properties of a new series of partially cyclic analogs” (J Med Chem, 1993)
